Test results from ChEMBL document CHEMBL1128515, “Cardioselective anti-ischemic ATP-sensitive potassium channel openers. 3. Structure-activity studies on benzopyranyl cyanoguanidines: modification of the cyanoguanidine portion” (J Med Chem, 1995).

How the values were obtained:
Assay type in all cases: functional
Rattus norvegicus [1] = species on record: Rattus norvegicus; test: Concentration necessary for increase in time to contracture by 25% in the globally ischemic rat hearts
Outline: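 Isolated rat hearts, perfused and then made globally ischemic. The EC25 is the concentration giving a 25% increase in time to onset of contracture. Time to contracture is the time during total global ischemia for end-diastolic pressure to rise 5 mmHg above baseline.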

Rattus norvegicus [2] = species on record: Rattus norvegicus; test: Ratio of the concentration increasing time to contracture by 25% (EC25) in rat heart and concentration showing vasorelaxant potency (IC50) in rat aorta.
Outline: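 Cardiac selectivity index: the ratio of vasorelaxant potency (IC50 for relaxing methoxamine-contracted rat aorta) to anti-ischemic potency (EC25 for increasing time to contracture in globally ischemic isolated perfused rat hearts).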

Rattus norvegicus [3] = species on record: Rattus norvegicus; test: Tested for the vasorelaxant potency in methoxamine contracted rat aorta
Outline: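 Rat aortic tissue contracted with methoxamine. The IC50 is the concentration producing relaxation.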

Rattus norvegicus [4] = species on record: Rattus norvegicus; test: Concentration necessary for increase in time to contracture at a concentration of 10 uM in ischemic rat hearts

Cc1ccc(N/C(=N/[C@@H]2c3cc(C#N)ccc3OC(C)(C)[C@H]2O)NC#N)cc1C
EC25 (Rattus norvegicus [1]): 2.5 µM | Ratio (Rattus norvegicus [2]): 0.49 | IC50 (Rattus norvegicus [3]): 5.1 µM

CSc1ccc(N/C(=N/[C@@H]2c3cc(C#N)ccc3OC(C)(C)[C@H]2O)NC#N)cc1
IC50 (Rattus norvegicus [3]): 6.3 µM

CCC(C)(C)/N=C(\NC#N)N[C@@H]1c2cc(C#N)ccc2OC(C)(C)[C@H]1O
Ratio (Rattus norvegicus [2]): 0.7

CSc1cccc(N/C(=N/[C@@H]2c3cc(C#N)ccc3OC(C)(C)[C@H]2O)NC#N)c1
EC25 (Rattus norvegicus [1]): 8.2 µM | Ratio (Rattus norvegicus [2]): 5.6 | IC50 (Rattus norvegicus [3]): 1.4 µM

CC1(C)Oc2ccc(C#N)cc2[C@@H](/N=C(\NC#N)Nc2ccc(Cl)cc2)[C@@H]1O
Ratio (Rattus norvegicus [2]): 1.4

CC1(C)Oc2ccc(C#N)cc2[C@@H](NC(=O)NCc2ccccc2)[C@@H]1O
EC25 (Rattus norvegicus [1]): >30 µM | IC50 (Rattus norvegicus [3]): 5.6 µM

CC1(C)Oc2ccc(C#N)cc2[C@@H](/N=C(\NC#N)Nc2cccc([N+](=O)[O-])c2)[C@@H]1O
EC25 (Rattus norvegicus [1]): 5 µM | Ratio (Rattus norvegicus [2]): 7.5 | IC50 (Rattus norvegicus [3]): 0.67 µM

CC1(C)Oc2ccc(C#N)cc2[C@@H](/N=C(\NC#N)Nc2ccc(Cl)c(F)c2)[C@@H]1O
IC50 (Rattus norvegicus [3]): 1.66 µM

CC1(C)Oc2ccc(C#N)cc2[C@@H](/N=C(\NC#N)Sc2ccccc2)[C@@H]1O
EC25 (Rattus norvegicus [1]): >30 µM | IC50 (Rattus norvegicus [3]): 4.9 µM

CC1(C)Oc2ccc(C#N)cc2[C@@H](N2CCCC2=O)[C@@H]1O [CROMAKALIM]
Ratio (Rattus norvegicus [2]): 278.1

CC1(C)Oc2ccc(C#N)cc2[C@@H](N2CCN(c3ccccc3)C2=O)[C@@H]1O
EC25 (Rattus norvegicus [1]): 10 µM | Ratio (Rattus norvegicus [2]): 0.42 | IC50 (Rattus norvegicus [3]): 23.7 µM

CC1(C)Oc2ccc(C#N)cc2[C@@H](/N=C(\NC#N)Nc2cccc(C(F)(F)F)c2)[C@@H]1O
EC25 (Rattus norvegicus [1]): 5.3 µM | Ratio (Rattus norvegicus [2]): 3.3 | IC50 (Rattus norvegicus [3]): 1.6 µM

Cc1ccc(N/C(=N/[C@@H]2c3cc(C#N)ccc3OC(C)(C)[C@H]2O)NC#N)cc1
EC25 (Rattus norvegicus [1]): 1.6 µM | Ratio (Rattus norvegicus [2]): 0.6 | IC50 (Rattus norvegicus [3]): 2.7 µM

CC1(C)Oc2ccc(C#N)cc2[C@@H](/N=C(\NC#N)Nc2cccc(Cl)c2)[C@@H]1O
EC25 (Rattus norvegicus [1]): 1.4 µM | Ratio (Rattus norvegicus [2]): 2.3 | IC50 (Rattus norvegicus [3]): 0.6 µM

CC1(C)Oc2ccc(C#N)cc2[C@@H](NC(=O)Nc2cccnc2)[C@@H]1O
EC25 (Rattus norvegicus [1]): 4.2 µM | Ratio (Rattus norvegicus [2]): 8.4 | IC50 (Rattus norvegicus [3]): 0.5 µM

CC(=O)c1ccc(N/C(=N/[C@@H]2c3cc(C#N)ccc3OC(C)(C)[C@H]2O)NC#N)cc1
EC25 (Rattus norvegicus [1]): 52 µM | Ratio (Rattus norvegicus [2]): 2.5 | IC50 (Rattus norvegicus [3]): 21 µM

CC1(C)Oc2ccc(C#N)cc2[C@@H](/N=C(\NC#N)Nc2ccccc2)[C@@H]1O (stereo in doubt; 3)
EC25 (Rattus norvegicus [1]): 11 µM | Ratio (Rattus norvegicus [2]): 7.9

CC1(C)Oc2ccc(C#N)cc2[C@@H](/N=C(\NC#N)NNc2ccccc2)[C@@H]1O
IC50 (Rattus norvegicus [3]): 3.5 µM | Activity (Rattus norvegicus [4]): 4%

CC1(C)Oc2ccc(C#N)cc2[C@@H](/N=C(\NC#N)Nc2ccc3c(c2)CCC3)[C@@H]1O
EC25 (Rattus norvegicus [1]): 3.5 µM | Ratio (Rattus norvegicus [2]): 0.08 | IC50 (Rattus norvegicus [3]): 41.3 µM

CC1(C)Oc2ccc(C#N)cc2[C@@H](/N=C(\NC#N)Nc2ccc(C(F)(F)F)cc2)[C@@H]1O
Ratio (Rattus norvegicus [2]): 1.4

COC(=O)c1cn([C@@H]2c3cc(C#N)ccc3OC(C)(C)[C@H]2O)c2ccccc12
EC25 (Rattus norvegicus [1]): 3.2 µM

COC(=O)c1cccc(N/C(=N/[C@@H]2c3cc(C#N)ccc3OC(C)(C)[C@H]2O)NC#N)c1
IC50 (Rattus norvegicus [3]): 4.1 µM

CC1(C)Oc2ccc(C#N)cc2[C@@H](/N=C(\NC#N)Oc2ccccc2)[C@@H]1O
EC25 (Rattus norvegicus [1]): 68.8 µM | IC50 (Rattus norvegicus [3]): > 100 µM

COC(=O)c1cc2ccccc2n1[C@@H]1c2cc(C#N)ccc2OC(C)(C)[C@H]1O
EC25 (Rattus norvegicus [1]): 8.1 µM

CC1(C)Oc2ccc(C#N)cc2[C@@H](n2c(O)nc3ccccc32)[C@@H]1O
EC25 (Rattus norvegicus [1]): 11.7 µM

CC(=O)c1cccc(N/C(=N/[C@@H]2c3cc(C#N)ccc3OC(C)(C)[C@H]2O)NC#N)c1
IC50 (Rattus norvegicus [3]): 8.4 µM

COc1ccc(N/C(=N/[C@@H]2c3cc(C#N)ccc3OC(C)(C)[C@H]2O)NC#N)cc1
EC25 (Rattus norvegicus [1]): 5.3 µM | Ratio (Rattus norvegicus [2]): 0.16 | IC50 (Rattus norvegicus [3]): 32.5 µM

CC1(C)Oc2ccc(C#N)cc2[C@@H](n2cc(C#N)c3ccccc32)[C@@H]1O
EC25 (Rattus norvegicus [1]): 25.5 µM | Ratio (Rattus norvegicus [2]): 11.5 | IC50 (Rattus norvegicus [3]): 2.2 µM

COC(=O)c1ccc(N/C(=N/[C@@H]2c3cc(C#N)ccc3OC(C)(C)[C@H]2O)NC#N)cc1
IC50 (Rattus norvegicus [3]): 18.4 µM

CC1(C)Oc2ccc(C#N)cc2[C@@H](/N=C(\NC#N)NCc2ccccc2)[C@@H]1O
EC25 (Rattus norvegicus [1]): >30 µM | IC50 (Rattus norvegicus [3]): 2.4 µM

Cc1cccc(N/C(=N/[C@@H]2c3cc(C#N)ccc3OC(C)(C)[C@H]2O)NC#N)c1
EC25 (Rattus norvegicus [1]): 2.7 µM

CC1(C)Oc2ccc(C#N)cc2[C@@H](/N=C(\NC#N)Nc2cccc(C(=O)O)c2)[C@@H]1O
IC50 (Rattus norvegicus [3]): > 100 µM

CC1(C)Oc2ccc(C#N)cc2[C@@H](/N=C(\NC#N)Nc2ccc(C(=O)O)cc2)[C@@H]1O
IC50 (Rattus norvegicus [3]): > 100 µM

CC1(C)Oc2ccc(C#N)cc2[C@@H](NC(=O)Nc2ccncc2)[C@@H]1O
Increase (Rattus norvegicus [1]): 1% | IC50 (Rattus norvegicus [3]): 8.5 µM

CC1(C)Oc2ccc(C#N)cc2[C@@H](NC(=O)Nc2ccccn2)[C@@H]1O
EC25 (Rattus norvegicus [1]): 2.6 µM | Ratio (Rattus norvegicus [2]): 5.9 | IC50 (Rattus norvegicus [3]): 0.44 µM

CC1(C)Oc2ccc(C#N)cc2[C@@H](NC(=O)c2ccccc2)[C@@H]1O
EC25 (Rattus norvegicus [1]): 11.8 µM | Ratio (Rattus norvegicus [2]): 393 | IC50 (Rattus norvegicus [3]): 0.03 µM

C/N=C(\NC#N)N[C@@H]1c2cc(C#N)ccc2OC(C)(C)[C@H]1O
EC25 (Rattus norvegicus [1]): 13.3 µM | Ratio (Rattus norvegicus [2]): 66.5

CC1(C)Oc2ccc(C#N)cc2[C@@H](/N=C(\NC#N)Nc2ccc(Cl)c(Cl)c2)[C@@H]1O
EC25 (Rattus norvegicus [1]): 12.9 µM | Ratio (Rattus norvegicus [2]): 2.8 | IC50 (Rattus norvegicus [3]): 4.6 µM

CC1(C)Oc2ccc(C#N)cc2[C@@H](/N=C(\NC#N)Nc2ccc([N+](=O)[O-])cc2)[C@@H]1O
EC25 (Rattus norvegicus [1]): 6.2 µM | Ratio (Rattus norvegicus [2]): 20.6 | IC50 (Rattus norvegicus [3]): 0.3 µM

CC1(C)Oc2ccc(C#N)cc2[C@@H](/N=C(\NC#N)Nc2ccccc2)[C@@H]1O (stereo in doubt; 22)
EC25 (Rattus norvegicus [1]): 6.1 µM | Ratio (Rattus norvegicus [2]): 4.7

CC1(C)Oc2ccc(C#N)cc2[C@@H](NC(=O)Cc2ccccc2)[C@@H]1O
EC25 (Rattus norvegicus [1]): 22.2 µM | Ratio (Rattus norvegicus [2]): 12.3 | IC50 (Rattus norvegicus [3]): 1.8 µM
